The list is not random: actives were taken first. Their share in the collection is about 2%.
eIF4H inh – inhibitors of RNA binding by human eIF4H; eIF4H fluorescence polarization binding assay; inhibition, % at 35 µM; hit rate 0.94% among 290,000; AID 2012;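 also: calls also rest on retests at 20 µM and on dose response follow-up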
HCV core dimer – blocks dimerization of HCV core protein | TR-FRET GST/Flag-core106 dimerization, 1536-well | inhibition, % at 5 µM | hit rate 0.33% among 300,000 | AID 1899;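 active = inhibition above the mean of all tested compounds plus 3 SD, set per screening campaign, cut at about 45% in these data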
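test system = GST/Flag-tagged HCV core106 proteins | probe or stimulus = Eu donor and XL665 acceptor anti-tag antibodies | times = compound-protein-antibody incubation 4 h at 22.5 °C | signal = TR-FRET, excitation 340 nm, emission 617 and 671 nm | measure = percent inhibition of core106 dimerization signal | controls = wells lacking GST-core106 and wells with excess unlabelled core106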
HCV NS3 hel inh – HCV NS3 helicase inhibition. hit rate 0.56% among 290,000. AID 1800. inhibition, % at 10.9 µM. NS3 helicase DNA unwinding, Cy5 molecular beacon fluorescence;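 active = inhibition above the mean of all tested compounds plus 3 SD, set per campaign, cut at about 35% in these data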;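 also: 0% = DMSO wells and 100% = thioflavine S control wells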
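Measured by: Cy5 fluorescence, 0 and 60 min reads / Assay system: NS3 helicase fragment of HCV / Control set: low DMSO, high thioflavine S at 110 µM / Times: 1 h reaction at 25 °C, ATP-initiated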
PABP FP inh – blocks human PABP binding to poly(A) RNA. P11940. fluorescence polarization. inhibition, % at 35 µM. hit rate 1% among 290,000;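 also: calls also rest on retests at 20 µM and on dose response follow-up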
Target sequence (P11940 whole entry, looked up): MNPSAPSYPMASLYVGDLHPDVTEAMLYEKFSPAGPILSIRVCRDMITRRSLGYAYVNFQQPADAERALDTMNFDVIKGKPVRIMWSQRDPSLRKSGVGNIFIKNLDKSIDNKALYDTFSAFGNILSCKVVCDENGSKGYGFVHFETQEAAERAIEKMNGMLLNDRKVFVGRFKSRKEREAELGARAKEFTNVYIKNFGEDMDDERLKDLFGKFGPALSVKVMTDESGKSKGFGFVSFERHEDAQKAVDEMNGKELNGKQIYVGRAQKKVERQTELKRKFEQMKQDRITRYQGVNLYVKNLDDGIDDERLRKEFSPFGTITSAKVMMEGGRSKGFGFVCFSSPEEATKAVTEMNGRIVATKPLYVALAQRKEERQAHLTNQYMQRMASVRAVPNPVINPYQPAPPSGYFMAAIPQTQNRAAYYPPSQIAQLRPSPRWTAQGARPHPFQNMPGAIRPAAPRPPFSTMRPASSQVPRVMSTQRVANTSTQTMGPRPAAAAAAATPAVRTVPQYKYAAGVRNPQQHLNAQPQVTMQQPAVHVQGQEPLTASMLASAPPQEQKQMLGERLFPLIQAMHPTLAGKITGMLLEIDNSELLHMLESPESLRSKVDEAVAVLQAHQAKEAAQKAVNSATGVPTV
DNA FID counter – displaces DNA intercalator in HCV helicase counter-screen; inhibition, % at 7.9 µM; hit rate 0.17% among 290,000; DNA fluorescent intercalator displacement, fluorescence; AID 1845; in the data active = inhibition above about 37%;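 also: 0% = vehicle and 100% = reference compound; higher means more ethidium bromide displaced from hairpin DNA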
MLLE-PAM2 inh – inhibitors of microRNA-mediated deadenylation, human PABP1 MLLE binding | P11940 | GST-MLLE / FITC-PAM2 fluorescence polarization | inhibition, % at 20 µM | hit rate 0.36% among 360,000 | AID 588489; in the data active = inhibition above about 35%, passing the limit was not always enough;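 also: plate controls were DMSO wells with GST-MLLE for no effect and wells lacking GST-MLLE protein for full effect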
* = called active by the depositor; ? = inconclusive; · = no result shown; + = active, no number. Unless noted, no rule for the calls is given here.

SMILES	eIF4H inh	HCV core dimer	HCV NS3 hel inh	PABP FP inh	DNA FID counter	MLLE-PAM2 inh
OC(c1ccc(Cl)c(F)c1)c1ncc(-c2ccccc2F)[nH]1 (stereo unspecified)	·	·	·	·	·	8
C#CCOCCOCCOCCNc1nc(N2CCN(C(=O)[C@H](CCC(=O)O)n3cc(C(N)CO)nn3)CC2)nc(N2CCN(C(=O)[C@H](Cc3ccc(O)cc3)n3cc(C(N)CC(C)C)nn3)CC2)n1 (stereo partly specified)	5	1	-12	0	9	·
CCNC(=O)CSc1ncnc2sccc12	44	58*	8	15	2	-29
O=C(Cc1ccccc1)Nc1nnc(-c2ccco2)s1	64	3	13	30*	-5	-6
Cc1cc(C(=O)CSc2nnc(N)s2)c(C)n1Cc1cccs1	77	27	1	2.7*	-15	17
O=C1Cc2cc(CCN3CCN(c4nsc5ccccc45)CC3)c(Cl)cc2N1	25	·	-74	15	1	·
O=C(Cc1ccc(-c2ccccc2)cc1)Nc1ncccc1O	10	23	12	-6	-23	-11
Cc1ccc(-n2cc(C(=O)c3ccc(F)cc3)nn2)cc1Cl	2	70*	-5	-5	-1	-2
CC[N+](C)(CC)CCOC(=O)C(O)(c1ccccc1)C1CCCCC1 (stereo unspecified)	-9	4	-7	-5	5	3
O=C(NC(=S)Nc1ccccc1Br)c1ccco1	-9	-15	8	4	-7	45*
CN(CC(=O)Nc1cccc(S(=O)(=O)N(C)c2ccccc2)c1)Cc1cccs1	·	·	·	·	·	11
O=C(O)c1cccc(-n2cccc2/C=C2\NC(=O)N(Cc3ccc(F)cc3)C2=O)c1	82	3	14	55*	-34	5
CCOc1ccc(NC(=S)N2CCN(S(=O)(=O)c3ccc(OC)cc3)CC2)cc1	1	·	-9	4	-29	-112
C#CCOCCOCCOCCNc1nc(N2CCN(C(=O)[C@H](CCC(=O)O)n3cc(C(N)Cc4ccc(O)cc4)nn3)CC2)nc(N2CCN(C(=O)[C@H](Cc3cc4ccccc4[nH]3)n3cc(C(N)CC(C)C)nn3)CC2)n1 (stereo partly specified)	-10	7	-63	9	25	·
O=[N+]([O-])c1ccccc1S(=O)(=O)NCCSc1ccccc1	8	-1	-10	-14	6	-13
CN(C)CCNc1ccc(Cl)cc1[N+](=O)[O-]	0	-2	4	10	6	7
CC(C)c1nc2c([nH]1)c(=O)n(C)c(=O)n2C	54*	-12	11	5	-5	1
COC(=O)c1ccc(C2Nc3cccc4cccc(c34)N2)cc1	87	-5	23	7	1	2
Cc1ccc(C(=O)OCC(=O)NC2CCCCCC2)c(C)c1	·	·	·	·	·	22
O=C1N=C2SCCN2/C1=C\c1ccccc1Cl	-8	3	-4	-5	-9	39*
O=C(NNc1ccc([N+](=O)[O-])cc1)c1ccccc1Cl	3	-4	-2	-6	0	-26
Cc1nc2ccc(S(=O)(=O)CCC(=O)NCc3ccc(Cl)cc3)cc2s1	·	·	·	·	·	4
O=C(COc1ncnc2sccc12)N1CCN(C(=O)c2ccco2)CC1	66	20	-1	+	-11	3
S=c1[nH]nc(-c2ccccc2Cl)n1/N=C/C=C/c1ccco1	92*	6	36	49*	-20	-12
c1cc2c3c(cccc3c1)C(N1CCN(C3=Nc4cccc5cccc3c45)CC1)=N2	·	·	-4	·	15	·
SMILES	eIF4H inh	HCV core dimer	HCV NS3 hel inh	PABP FP inh	DNA FID counter	MLLE-PAM2 inh
Clc1cccc(CNc2ccn3nc(-c4cccc(Cl)c4)cc3n2)c1	·	·	·	·	·	4
O=C(Cc1cccs1)Nc1ccc(S(=O)(=O)N2CCCCC2)cc1	19	72*	7	22	-13	-9
COc1ccccc1C(CNC(=O)c1ccc(C)c(S(=O)(=O)N2CCCCC2)c1)N1CCCC1 (stereo unspecified)	·	·	·	·	·	-24
CC(=O)c1ccc(NC(=O)CN2C(=O)/C(=C/C=C/c3ccccc3)SC2=S)cc1	-3	65*	27	-1	-12	0
CC(=O)Nc1ccc(NC(=S)NC(=O)c2ccc(-c3ccccc3)cc2)cc1	·	6	·	·	·	34
Cc1c(C(=O)NCCC#N)sc(=O)n1Cc1ccccc1F	·	·	·	·	·	12
Cc1ccc(-n2c(N)c(C(=O)Nc3c(C)n(C)n(-c4ccccc4)c3=O)c3nc4ccccc4nc32)cc1C	?	30	72*	7	-30	·
CC(/C=N/Nc1ccc2nncn2n1)=C\c1ccccc1	-8	-2	-5	-8	-19	3
COc1ccc(Cn2c3nc4ccccc4nc3c3c(=O)n(Cc4ccco4)cnc32)cc1	45	·	·	38	·	·
COC(=O)c1ccccc1OCC(=O)NC1CCCCC1	8	-3	1	0	-21	2
Nc1ccc(-c2nc3ccccc3s2)cn1	12	1	3	3	-5	4
Cc1cccc(C(=O)N[C@H](C(=O)OCc2cc(=O)n3c(n2)sc2ccccc23)C(C)C)c1	85*	49*	9	+	-6	-7
O=C1C(Cl)=C(N2CCN(Cc3ccccc3)CC2)C(=O)N1Cc1ccccc1	18	3	-7	31	-4	65*
Cc1ccccc1-c1cc(C(=O)NCC2CC2)nn1CC1CC(c2cccc([N+](=O)[O-])c2)=NO1 (stereo unspecified)	·	·	·	·	·	10
CCOC(=O)C1=C(C)N=c2s/c(=C/c3ccco3)c(=O)n2C1c1cccc(OC)c1 (stereo unspecified)	?	48*	36	?	-25	·
O=C(CCCN1C(=O)CCC1=O)Nc1ccccc1F	8	-2	3	-4	-2	34*
Cc1oc2ccc(NS(=O)(=O)c3ccc(C(C)(C)C)cc3)cc2c1C(=O)Nc1ccccc1	-9	54*	2	-6	-15	2
C[C@@H]1CN([C@@H](C)CO)C(=O)c2cc(Br)cnc2O[C@H]1CN(C)C(=O)CN1CCOCC1	·	·	·	·	·	13
COc1ccc(C2/C(=C(/O)c3ccc(C)cc3)C(=O)C(=O)N2c2ccccn2)cc1 (stereo unspecified)	1	3	27	-6	-38	-10
COc1ccc(-c2nc3oc4cc(OC)ccc4c(=O)c3c(=O)n2Cc2ccco2)cc1	0	12	22	0	-17	15
COc1ccccc1-n1c(=O)c(C#N)c(-c2ccc([N+](=O)[O-])cc2)c2cc(C(=O)c3cc(F)ccc3O)cnc21	-12	49*	1	3	5	6
Cc1cc(C2=NNC(=NC3CC3)SC2)c(C)n1-c1ccccc1F	-29	27	-7	-2	-15	-2
CCCn1c2c(c(=N)c3c1CCC3)CCC2	·	-1	-46	·	0	-137
COc1cc2nc(=S)n(CCCN3CCOCC3)c(N)c2cc1OC	-1	·	11	-3	45*	-64
Cc1ccc(-n2c(SCC(N)=O)nnc2-c2cccnc2)c(C)c1	1	-2	8	1	-6	-24
CCC(C)NS(=O)(=O)c1cc2c3c(c1)CCC(=O)N3CCC2 (stereo unspecified)	3	-5	6	8	-8	-5
O=[N+]([O-])c1cccc(C(=S)N2CCN(c3ccc(F)cc3)CC2)c1	3	13	-10	6	-2	76*
Cc1cc(C)n2nc(C(=O)Nc3ccc4c(c3)CCC4)nc2n1	2.1*	-4	2	66	-4	-16

Screening data from PubChem.
